Compound activity as filed in PubChem BioAssay.
Shown are actives, neighbours in structure and some others; about 2.6% of the full set was active somewhere.
STEP inh – inhibitors of human striatal-enriched phosphatase STEP; actives 0.25% (n = 360,000); inhibition, % at 20 µM; AID 588621; recombinant STEP, OMFP fluorogenic substrate, fluorescence;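 active means inhibition at 20 µM, scaled per plate between control wells, above about 37%, limit read from the data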;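 further: 0% = DMSO with enzyme and substrate and 100% = substrate only without enzyme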
Target sequence (P54829 whole entry, looked up): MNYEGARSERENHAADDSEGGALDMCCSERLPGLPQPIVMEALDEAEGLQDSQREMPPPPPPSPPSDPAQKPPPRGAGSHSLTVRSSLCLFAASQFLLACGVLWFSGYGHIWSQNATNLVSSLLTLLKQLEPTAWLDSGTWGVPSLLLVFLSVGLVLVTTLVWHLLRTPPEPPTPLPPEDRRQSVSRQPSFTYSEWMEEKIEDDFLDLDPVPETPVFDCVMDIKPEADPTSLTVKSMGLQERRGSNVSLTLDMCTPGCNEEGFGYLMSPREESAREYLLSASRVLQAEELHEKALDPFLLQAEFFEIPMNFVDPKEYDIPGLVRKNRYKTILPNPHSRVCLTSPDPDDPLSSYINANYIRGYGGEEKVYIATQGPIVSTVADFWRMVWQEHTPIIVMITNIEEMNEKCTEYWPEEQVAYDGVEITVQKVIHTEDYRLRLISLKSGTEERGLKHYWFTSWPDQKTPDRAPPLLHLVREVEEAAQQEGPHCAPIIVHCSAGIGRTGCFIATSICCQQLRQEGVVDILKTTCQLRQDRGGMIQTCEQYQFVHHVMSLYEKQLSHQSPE
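System: STEP (striatal-enriched tyrosine phosphatase) enzyme, cell-free; medium: Bis-Tris pH 6.0 buffer with DTT, detergent; dosing: 20 µM, 1% DMSO; times: reaction 20 min, ambient temperature; detection: fluorescence, 480/540 nm; read-out basis: normalized % inhibition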
Scp-1 inhibitor – inhibitors of human Scp-1 phosphatase. Recombinant Scp1, phosphopeptide, malachite green phosphate absorbance. actives 0.88% (n = 340,000). inhibition, % at 20 µM. Q9GZU7;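 active means inhibition above about 50% at 20 µM, limit read from the data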;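 further: plate controls were DMSO wells with enzyme for no effect and wells lacking enzyme for full effect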
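Incubation: 45 min enzyme reaction at room temperature / System: truncated SCP-1 phosphatase (76-261aa) / Reagent: Phospho 17-mer peptide substrate / Buffer or medium: Acidic Tris acetate buffer with magnesium and detergent / Signal: absorbance at 630 nm / Doses: one concentration, 20 µM, with 1.0% DMSO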
LMPTP inh – blocks human LMPTP phosphatase | P24666 | recombinant LMPTP-A, OMFP fluorogenic substrate, fluorescence intensity | inhibition, % at 20 µM | actives 0.22% (n = 360,000);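 active means compounds that cut the enzyme signal by at least half of the control window in the single-dose screen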;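 further: plate controls were DMSO wells with enzyme plus substrate for no effect and substrate without enzyme for full effect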
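Test system: LMPTP-A phosphatase enzyme. Amount: LMPTP-A at 0.625 nM final in the reaction. Reagent: OMFP substrate, 400 µM final. Times: 50 min at room temperature. Signal: endpoint fluorescence intensity from OMFP dephosphorylation. Read-out basis: % inhibition. Benchmarks: no-enzyme and uninhibited controls.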
NadD block – inhibitors of Staphylococcus aureus NadD | AID 602399 | actives 0.78% (n = 360,000) | purified NadD enzyme, colorimetric absorbance read-out | inhibition, % at 20 µM; in the data active means inhibition above about 26%
rCAG RNA binder – binds r(CAG) RNA repeats; r(CAG) RNA repeat, TO-PRO-1 dye displacement fluorescence; inhibition, % at 3 µM; actives 1.3% (n = 370,000);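 active means inhibition above the plate cutoff, the mean of all test compounds on that plate plus 3 SD, cut at about 35% in these data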;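 further: 0% = DMSO alone and 100% = 100 µM mitoxantrone as full dye displacement; higher means more dye released from RNA so lower well fluorescence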
NadD inh conf – confirmation of Staphylococcus aureus NadD inhibitors; shares compounds with NadD block; purified S. aureus NadD, colorimetric enzyme assay; inhibition, % at 20 µM; actives 13% (n = 2,000); AID 624309; in the data active means inhibition mostly above about 42%, no sharp cut-off; inactive means mostly below about 42%
The depositor's hits bear a star; / = no result shown.

SMILES	STEP inh	Scp-1 inhibitor	LMPTP inh	NadD block	rCAG RNA binder	NadD inh conf
COC(=O)Cc1c([C@H](C)[C@@H](OC)c2ccccc2Br)nnn1Cc1ccccc1	/	/	/	/	2	/
CC(C)CNc1ccc2c(c1)OC[C@H](C)NS2(=O)=O	/	/	/	/	0	/
S=c1[nH]nc(-c2cc(-c3ccsc3)n[nH]2)n1-c1cccc2ccccc12	-2	-4	0	32*	20	32
O=S(c1ccccc1O)S(=O)c1ccccc1O (stereo not drawn)	1	36	3	39*	72*	68*
Cc1ccc(S(=O)(=O)NN2C(=O)/C(=C\c3ccc(Cl)cc3)SC2=S)cc1	2	1	-1	11	11	/
O=C1NC[C@H](Cc2ccccc2)N(C[C@@H]2CCCN2C[C@H](Cc2ccc(O)cc2)N2C[C@H](Cc3ccc(O)cc3)N(CC3CCCCC3)C(=O)C2=O)C1=O	/	/	15	32*	6	36
CC(C)c1ccc(S(=O)(=O)N2CCN(CC(=O)Nc3ccc(Cl)cc3F)CC2)cc1	2	2	2	3	3	/
C[C@H]1CCCN1c1ccc2c(c1)O[C@H]1CCN(C1)S2(=O)=O	/	/	/	/	5	/
S=C(Nc1ccc(Oc2ccccc2)cc1)NC1CCCCCC1	-1	-5	2	4	2	/
COCCNC(=S)Nc1ccc(S(=O)(=O)Nc2cnc3ccccc3n2)cc1	1	-13	1	1	9	/
Cc1c(C(=O)OC/C(O)=C(\C#N)c2nc3ccccc3[nH]2)oc2ccc(Br)cc12	-2	1	-1	43*	8	4
Cc1ccccc1CNC(=O)CN1CCCc2ccccc21	/	/	/	/	1	/
Cc1ccc(NC(=O)CSc2nc(C)cc(=O)[nH]2)c(C)c1	/	/	/	/	1	/
Cc1ccc(CSc2nnc(-c3cccs3)o2)cc1C	/	/	/	/	1	/
CC1=NN(c2ccc(Cl)cc2)C(=O)C1C(c1ccccc1O)c1c(C)[nH]n(-c2ccc(Cl)cc2)c1=O (stereo not drawn)	0	-3	7	31*	/	52*
CCCSC1=N/C(=C\C=C\c2ccco2)C(=O)S1	17	69*	56*	40*	76*	24
Cc1ccc(S(=O)(=O)Nc2ccc(Nc3nccn4c(-c5ccc6ccccc6c5)cnc34)cc2)cc1	-2	/	2	41*	19	53*
COc1cc2c(cc1NC(=O)CN1CCN(S(=O)(=O)c3ccc(C)cc3)CC1)oc1ccccc12	-2	16	-2	33*	0	8
COc1ccc(C2NCCc3c2[nH]c2ccccc32)cc1CSc1nc2ccccc2s1 (stereo not drawn)	2	18	3	44*	12	11
COC(=O)C1CN(Cc2ccc(OC)cc2)CCS(=O)(=O)N1Cc1ccc(OC)cc1 (stereo not drawn)	/	/	/	/	5	/
Cc1ccc(C)c(NC(=O)C(OC(=O)c2ccc(NC(=O)CC#N)cc2)c2ccccc2)c1 (stereo not drawn)	-2	-4	1	37*	17	53*
CC(C)C[C@H]1CN([C@@H](Cc2ccc(O)cc2)CN2CCC[C@@H]2CN2C(=O)C(=O)NC[C@@H]2Cc2ccccc2)C(=O)C(=O)N1CC1CCCCC1	-1	10	-1	31*	3	37
Cc1c(C(=O)NNC(=O)c2csc(N3CCOCC3)n2)oc2ccc(Br)cc12	1	/	3	32*	23	48
COCCn1c(C)cc(C2=NNC(=Nc3ccc(Cl)cc3Cl)SC2)c1C	0	1	-3	36*	29	3
Nc1nc(COc2ccccc2C=O)nc(Nc2ccccc2)n1	1	-11	-3	29*	3	36*
SMILES	STEP inh	Scp-1 inhibitor	LMPTP inh	NadD block	rCAG RNA binder	NadD inh conf
Brc1ccc(-c2nn3c(-c4ccccc4)nnc3s2)o1	/	/	/	/	8	/
O=C(C[C@H]1C[C@H](C(=O)N2CCCCC2)[C@@]2(CCc3ccccc3)c3[nH]c4cc(-c5ccco5)ccc4c3CCN2C1=O)NCc1cccc(C(F)(F)F)c1	-2	-1	-1	54*	22	25
COc1ccc(C2C3C=CCC(c4cccc(-c5ccc(C)cc5)c4)C3C(=O)N2Cc2ccccc2)cc1Cl (stereo not drawn)	3	-14	5	36*	14	12
CCN1Cc2nnn(CC3CCCCC3)c2-c2ccccc2S1(=O)=O	/	/	/	/	-2	/
CC(=O)c1ccc(NC(=O)COC(=O)c2c3c(nc4ccccc24)/C(=C\c2cccs2)CCC3)cc1	0	6	5	27*	14	11
Nc1ccc2nc(-c3ccc(N)c(Cl)c3)[nH]c2c1	4	-15	17	41*	15	18
COc1ccc(NS(=O)(=O)c2ccc3nc(COc4cccc5ccccc45)[nH]c3c2)cc1	-1	1	4	38*	19	36
COc1ccc(CN(CCN2CCOCC2)C(=O)c2cc(Cl)ccc2F)cc1OC	/	/	/	/	1	/
Cc1cc(Br)ccc1OCCCN1CCC(C(O)(c2ccccc2)c2ccccc2)CC1	/	/	/	/	4	/
Cc1ccc2nc(NNC(=O)c3ccc4c(c3)OCCO4)sc2c1	1	-3	-2	2	7	/
CC1=NN(c2ccccc2)C(=O)/C1=C/C=C/c1ccccc1	2	-12	2	-5	5	/
CCN(CC)S(=O)(=O)c1ccc(C(=O)/C=C/c2ccc(-c3ccc([N+](=O)[O-])cc3)o2)cc1	4	-27	5	52*	19	9
COc1ccc(NC(=O)c2c(Nc3ccccc3)sc(C(=O)c3ccc(F)cc3)c2N)cc1	-3	-14	3	33*	31	-1
COc1ccc(Nc2nnc(SC(C(=O)Nc3cc(C)ccc3C)c3ccccc3)s2)cc1 (stereo not drawn)	3	-1	3	23	5	/
O=C(NCc1ccccc1)OCCN1C(=O)CCC12CCC(c1ccccc1)CC2 (stereo not drawn)	/	/	/	/	0	/
CCOc1ccc2nc(Cl)c(C3CC(c4ccco4)=NN3S(=O)(=O)c3ccccc3)cc2c1 (stereo not drawn)	0	-17	3	36*	31	23
